Source: ChEMBL document CHEMBL1134856, “SAR of 2,6-diamino-3,5-difluoropyridinyl substituted heterocycles as novel p38MAP kinase inhibitors” (Bioorg Med Chem Lett, 2002)

Tests used:
[1] = target: Mitogen-activated protein kinase 14 (Mus musculus, UniProt P47811); assay: […] inhibition of murine Mitogen-activated protein kinase p38 alpha activity, GST-ATF-2 as substrate in the presence of 120 uM ATP
Summary of the method: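 Phosphorylated His-tagged p38α MAP kinase of murine origin was used at 10 ng/well. Immobilised GST-ATF-2 served as substrate, with 120 μM cold ATP.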

PBMC = assay: Inhibition of LPS-stimulated TNF-alpha release from human peripheral blood mononuclear cells; format: functional, cell-based
Summary of the method: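 Human peripheral blood mononuclear cells from healthy volunteers were incubated with inhibitor and stimulated with LPS/IFN-γ for 3 h. TNF-α in the supernatants was determined by ELISA.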

[2] = target: T1, Prostaglandin G/H synthase 1 (Ovis aries, UniProt P05979); assay: […] inhibition of ram seminal vesicle Prostaglandin G/H synthase 1 activity by determining PGE-2 by RIA
T1 sequence (P05979 whole entry): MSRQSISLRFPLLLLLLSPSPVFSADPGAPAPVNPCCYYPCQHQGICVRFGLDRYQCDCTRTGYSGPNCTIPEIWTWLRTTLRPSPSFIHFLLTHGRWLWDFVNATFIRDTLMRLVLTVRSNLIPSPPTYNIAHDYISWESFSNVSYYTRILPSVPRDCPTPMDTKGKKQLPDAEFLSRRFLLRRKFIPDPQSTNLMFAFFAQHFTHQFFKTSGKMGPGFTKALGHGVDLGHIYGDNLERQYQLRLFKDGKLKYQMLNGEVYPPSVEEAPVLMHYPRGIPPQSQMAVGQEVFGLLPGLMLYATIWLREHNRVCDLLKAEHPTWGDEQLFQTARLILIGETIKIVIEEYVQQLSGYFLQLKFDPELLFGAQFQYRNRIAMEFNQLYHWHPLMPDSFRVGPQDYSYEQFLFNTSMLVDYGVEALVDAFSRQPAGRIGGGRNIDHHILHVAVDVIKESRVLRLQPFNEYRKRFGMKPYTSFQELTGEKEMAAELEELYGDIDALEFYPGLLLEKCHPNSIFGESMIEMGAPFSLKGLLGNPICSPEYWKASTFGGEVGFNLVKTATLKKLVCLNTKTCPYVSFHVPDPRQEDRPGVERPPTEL

Mus musculus = assay: Inhibition of LPS induced TNF-alpha release in mice at 10 mg/kg peroral dose; format: functional; settings: route oral
Summary of the method: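 Female OF1 mice, 8 weeks old, received compound by oral gavage in DMSO/corn oil. One hour after dosing, LPS (20 mg/kg) was given iv. Blood was collected 1 h later, and plasma TNF-α was measured by mouse-specific ELISA.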

Rattus norvegicus [3] = species on record: Rattus norvegicus; assay: Tested for inhibition of paw swelling in collagen induced arthritis in rat, perorally b.i.d.; format: functional; settings: oral
Summary of the method: (§1)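 Female WAGxBUF/F1 rats were immunised intradermally with bovine nasal septum type II collagen in Freund's incomplete adjuvant; swelling began about 10 days later. Oral dosing, once or twice daily, started on day 13 and continued for 10 days. Read-out was paw swelling, with ED50 values reported.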

Rattus norvegicus [4] = species on record: Rattus norvegicus; assay: Inhibition of LPS induced TNF-alpha release in rats; format: functional
Rattus norvegicus [5] = assay: Tested for inhibition of swelling in adjuvant induced arthritis rat at 25 mg/kg perorally b.i.d.; format: functional; settings: route oral
Summary of the method: (§2)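 Adjuvant-induced arthritis: female Wistar rats were immunised with Mycobacterium tuberculosis on day 0. They were dosed orally at 2 × 25 mg/kg per day from day 14 to day 20. Joint swelling was measured on day 20.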

Rattus norvegicus [6] = assay: Dose-dependent protective activity at 10 mg/kg (po, b.i.d.) on bone apposition in hind paws of CIA-rats; format: functional
Rattus norvegicus [7] = species on record: Rattus norvegicus; assay: Tested for inhibition of paw swelling in collagen induced arthritis in rat, perorally q.d.; format: functional; settings: po; summary of the method: as §1
Rattus norvegicus [8] = assay: Dose-dependent protective activity at 3 mg/kg (po, b.i.d.) on bone apposition in hind paws of CIA-rats; format: functional
[9] = Tested for the Cmax in rat at 10 mg/kg per orally; format: ADME, organism-based; parameters: dose 10 mg/kg, route oral; settings: in vivo, po
[10] = Tested for the half life in rat; format: ADME, organism-based; settings: in vivo
Rattus norvegicus [11] = assay: Dose-dependent protective activity at 30 mg/kg (po, b.i.d.) in loss of proteoglycans in hind paws of CIA-rats; format: functional
Rattus norvegicus [12] = assay: Dose-dependent protective activity at 3 mg/kg (po, b.i.d.) on cartilage damage in hind paws of CIA-rats; format: functional
Rattus norvegicus [13] = assay: Dose-dependent protective activity at 10 mg/kg (po, b.i.d.) on infiltration of cells in hind paws of CIA-rats; format: functional
Rattus norvegicus [14] = assay: Dose-dependent protective activity at 30 mg/kg (po, b.i.d.) on cartilage damage in hind paws of CIA-rats; format: functional
[15] = Tested for the bioavailability in rat; format: ADME, organism-based; settings: in vivo
Homo sapiens = species on record: Homo sapiens; assay: Inhibition of LPS-stimulated TNF-alpha release from human whole blood; format: functional
Rattus norvegicus [16] = assay: Dose-dependent protective activity at 10 mg/kg (po, b.i.d.) on cartilage damage in hind paws of CIA-rats; format: functional
Rattus norvegicus [17] = assay: Dose-dependent protective activity at 3 mg/kg (po, b.i.d.) in loss of proteoglycans in hind paws of CIA-rats; format: functional
Rattus norvegicus [18] = assay: Dose-dependent protective activity at 3 mg/kg (po, b.i.d.) on infiltration of cells in hind paws of CIA-rats; format: functional
Rattus norvegicus [19] = assay: Dose-dependent protective activity at 30 mg/kg (po, b.i.d.) on bone apposition in hind paws of CIA-rats; format: functional
Rattus norvegicus [20] = assay: Dose-dependent protective activity at 30 mg/kg (po, b.i.d.) on infiltration of cells in hind paws of CIA-rats; format: functional
Rattus norvegicus [21] = assay: Dose-dependent protective activity at 10 mg/kg (po, b.i.d.) in loss of proteoglycans in hind paws of CIA-rats; format: functional
Rattus norvegicus [22] = assay: Tested for inhibition of swelling in adjuvant induced arthritis rat at 25 mg/kg per orally; format: functional; settings: route oral; summary of the method: as §2
Rattus norvegicus [23] = assay: Tested for inhibition of swelling in adjuvant induced arthritis rat at 25 mg/kg per orally; Toxic; format: functional; settings: po; summary of the method: as §2

Mitogen-activated protein kinase 14, sequence (P47811 whole entry): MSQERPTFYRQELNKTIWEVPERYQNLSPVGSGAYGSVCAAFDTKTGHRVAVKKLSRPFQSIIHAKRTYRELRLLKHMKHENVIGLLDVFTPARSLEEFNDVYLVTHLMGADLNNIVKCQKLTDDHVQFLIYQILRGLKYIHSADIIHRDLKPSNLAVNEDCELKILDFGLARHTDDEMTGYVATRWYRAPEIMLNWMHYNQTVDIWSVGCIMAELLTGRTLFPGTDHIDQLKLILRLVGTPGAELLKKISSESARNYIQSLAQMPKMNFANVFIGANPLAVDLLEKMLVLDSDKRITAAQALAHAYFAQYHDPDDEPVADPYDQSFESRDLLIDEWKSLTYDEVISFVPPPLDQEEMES

Row | IC50 [1] [nM] | IC50 [2] [nM] | SMILES | IC50 (PBMC) [nM] | inhibition in vivo at 10 mg/kg (Mus musculus) [%] | other results
1 | 5 | 100000 | Nc1nc(N)c(F)c(-c2nc(-c3ccncc3)c(-c3cc4ccccc4o3)[nH]2)c1F | 27 | 1.8 | 
2 | 16 | > 100000 | Nc1nc(N)c(F)c(-c2nc(-c3ccc(F)cc3)c(-c3ccncc3)[nH]2)c1F | 44 | 83 | ED50 (Rattus norvegicus [3]): 5 mg/kg; ED50 (Rattus norvegicus [4]): 4 mg/kg; ED50 (Rattus norvegicus [5]): 10 mg/kg; Protective activity (Rattus norvegicus [6]): -44%; ED50 (Rattus norvegicus [7]): 43 mg/kg; Protective activity (Rattus norvegicus [8]): -4%; Cmax [9]: 3.12 µM; half-life [10]: 1 h; Protective activity (Rattus norvegicus [11]): -42%; Protective activity (Rattus norvegicus [12]): -15%; Protective activity (Rattus norvegicus [13]): -37%; Protective activity (Rattus norvegicus [14]): -58%; bioavailability [15]: 49%; IC50 (Homo sapiens): 250 nM; Protective activity (Rattus norvegicus [16]): -44%; Protective activity (Rattus norvegicus [17]): -17%; Protective activity (Rattus norvegicus [18]): -11%; Protective activity (Rattus norvegicus [19]): -64%; Protective activity (Rattus norvegicus [20]): -45%; Protective activity (Rattus norvegicus [21]): -38%
3 | 90 | > 100000 | Fc1ccc(-c2[nH]c(-c3c(F)c(F)nc(F)c3F)nc2-c2ccncc2)cc1 | 74 | 3 | 
4 | 140 | 100000 | Nc1nc(N)c(F)c(-c2nc(-c3ccc(F)cc3)c(-c3ccncc3)s2)c1F | 31 |  | 
5 | 800 |  | Fc1ccc(-c2[nH]ccc2-c2ccncc2)cc1 |  |  | 
6 | 400 | 100000 | Nc1nc(N)c(F)c(-c2nc(-c3ccc(F)cc3)c(-c3ccncc3)o2)c1F | 373 | 81 | inhibition in vivo at 25 mg/kg (Rattus norvegicus [22]): 19%
7 | 4 | 100000 | Nc1nc(F)c(F)c(-c2nc(-c3ccncc3)c(-c3ccc(F)cc3)[nH]2)c1F | 44 | 64 | inhibition in vivo at 25 mg/kg (Rattus norvegicus [23]): 71%
8 | 1000 |  | Fc1ccc(-c2nc[nH]c2-c2ccncc2)cc1 |  |  | 
9 | 100000 |  | Fc1ccc(-c2nc(-c3c(F)c(F)nc(F)c3F)oc2-c2ccncc2)cc1 |  |  | 
10 | 4 | 6300 | Nc1nc(N)c(F)c(-c2cc(-c3ccncc3)c(-c3ccc(F)cc3)[nH]2)c1F | 18 |  | 
11 | 1300 |  | Fc1ccc(-c2[nH]nnc2-c2ccncc2)cc1 |  |  | 
12 | 800 |  | Fc1ccc(-c2ncsc2-c2ccncc2)cc1 |  |  | 
13 | 2100 | 100000 | Nc1nc(F)c(F)c(-c2nc(-c3ccc(F)cc3)c(-c3ccncc3)o2)c1F | 1930 |  | 
14 | 210 | 45000 | Nc1nc(N)c(F)c(-n2nc(-c3ccncc3)c(-c3ccc(F)cc3)n2)c1F |  |  | 
15 | 470 | 100000 | Nc1nc(N)c(F)c(-c2nc(-c3cccc(C(F)(F)F)c3)c(-c3ccncc3)[nH]2)c1F | 54 | 21 | 
16 | 670 | 100000 | Nc1nc(N)c(F)c(-c2nc(-c3ccncc3)c(-c3ccco3)[nH]2)c1F | 294 | 28 | 
17 | 10000 | 10000 | Fc1ccc(-c2nn(-c3c(F)c(F)nc(F)c3F)nc2-c2ccncc2)cc1 |  |  | 
